Source: ChEMBL document CHEMBL1144800, “Synthesis and antimicrobial properties of monensin A esters” (2008)
≈ marks a conversion by molar mass, not a printed value. Calls of active or inactive are those of the source. The calls are words filed in the database; no cut-off is given here.

Experiments:
Staphylococcus aureus [1] = test: Antibacterial activity against Staphylococcus aureus NCTC 4163 at 400 ug/disc after 18 hrs by disc diffusion assay; format: functional; conditions: NCTC 4163, 18 h, read-out: IZ
In short: (§1)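 Disc diffusion on Mueller–Hinton II agar per CLSI guidelines. Compound in ethanol applied to 9 mm filter paper discs at 400 µg per disc, then dried and placed on the agar surface. Growth inhibition zone diameter read after 18 h at 35 °C.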

Micrococcus luteus [2] = test: Antibacterial activity against Micrococcus luteus ATCC 9341 at 400 ug/disc after 18 hrs by disc diffusion assay; format: functional; conditions: ATCC 9341, 18 h, read-out: IZ; in short: as §1
Pseudomonas aeruginosa [3] = test: Antibacterial activity against Pseudomonas aeruginosa ATCC 27853 at 400 ug/disc after 18 hrs by disc diffusion assay; format: functional, organism-based; in short: as §1
Escherichia coli [4] = test: Antibacterial activity against Escherichia coli ATCC 10538 at 400 ug/disc after 18 hrs by disc diffusion assay; format: functional, organism-based; in short: as §1
Candida parapsilosis = test: Antifungal activity against Candida parapsilosis ATCC 22019 at 400 ug/disc after 24 hrs by disc diffusion assay; format: functional
In short: (§2)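 Disc diffusion on RPMI agar with 2% glucose per CLSI guidelines. Discs 9 mm filter paper, loaded from ethanol solution with 400 µg compound, dried before placing on the agar. Inhibition zone diameter read after incubation at 35 °C. Fluconazole control at 25 µg per disc.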

Micrococcus luteus [5] = test: Antibacterial activity against Micrococcus luteus ATCC 10240 after 18 hrs by serial agar dilution method; format: functional; conditions: ATCC 10240, 18 h
In short: (§3)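 MIC by twofold serial agar dilution in Mueller–Hinton II agar per CLSI, run only for compounds that gave an inhibition zone in disc assay. Compounds dissolved in DMSO, tested at 3.125–400 µg/ml in agar. Final inoculum 10^4 CFU/ml. […] DMSO control included.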

Escherichia coli [6] = test: Antibacterial activity against Escherichia coli ATCC 25922 at 400 ug/disc after 18 hrs by disc diffusion assay; format: functional, organism-based; in short: as §1
Escherichia coli [7] = test: Antibacterial activity against Escherichia coli NCTC 8196 at 400 ug/disc after 18 hrs by disc diffusion assay; format: functional, organism-based; in short: as §1
Candida albicans [8] = test: Antifungal activity against Candida albicans ATCC 90028 at 400 ug/disc after 24 hrs by disc diffusion assay; format: functional; in short: as §2
Proteus vulgaris = test: Antibacterial activity against Proteus vulgaris NCTC 4635 at 400 ug/disc after 18 hrs by disc diffusion assay; format: functional, organism-based; in short: as §1
Staphylococcus aureus [9] = test: Antibacterial activity against Staphylococcus aureus ATCC 29213 after 18 hrs by serial agar dilution method; format: functional; conditions: ATCC 29213, 18 h; in short: as §3
[10] = tested on: Staphylococcus epidermidis; test: Antibacterial activity against Staphylococcus epidermidis ATCC 12228 after 18 hrs by serial agar dilution method; format: functional; conditions: ATCC 12228, 18 h; in short: as §3
Staphylococcus aureus [11] = test: Antibacterial activity against Staphylococcus aureus ATCC 6538 after 18 hrs by serial agar dilution method; format: functional; conditions: ATCC 6538, 18 h; in short: as §3
Bacillus cereus [12] = test: Antibacterial activity against Bacillus cereus ATCC 11778 after 18 hrs by serial agar dilution method; format: functional; conditions: ATCC 11778, 18 h; in short: as §3
[13] = tested on: Staphylococcus epidermidis; test: Antibacterial activity against Staphylococcus epidermidis ATCC 12228 at 400 ug/disc after 18 hrs by disc diffusion assay; format: functional; conditions: ATCC 12228, 18 h, read-out: IZ; in short: as §1
Enterococcus hirae [14] = test: Antibacterial activity against Enterococcus hirae ATCC 10541 at 400 ug/disc after 18 hrs by disc diffusion assay; format: functional; in short: as §1
Staphylococcus aureus [15] = test: Antibacterial activity against Staphylococcus aureus ATCC 6538 at 400 ug/disc after 18 hrs by disc diffusion assay; format: functional; conditions: ATCC 6538, 18 h, read-out: IZ; in short: as §1
Pseudomonas aeruginosa [16] = test: Antibacterial activity against Pseudomonas aeruginosa ATCC 15442 at 400 ug/disc after 18 hrs by disc diffusion assay; format: functional, organism-based; in short: as §1
Micrococcus luteus [17] = test: Antibacterial activity against Micrococcus luteus ATCC 9341 after 18 hrs by serial agar dilution method; format: functional; conditions: ATCC 9341, 18 h; in short: as §3
Enterococcus hirae [18] = test: Antibacterial activity against Enterococcus hirae ATCC 10541 after 18 hrs by serial agar dilution method; format: functional; conditions: ATCC 10541, 18 h
In short: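 Twofold serial agar dilution MIC in Mueller–Hinton II agar (CLSI), run only for compounds that gave an inhibition zone in disc assay. DMSO solutions tested at 3.125–400 µg/ml in agar. Final inoculum 10^5 CFU/ml. Read after 18 h at 35 °C. DMSO control included.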

Pseudomonas aeruginosa [19] = test: Antibacterial activity against Pseudomonas aeruginosa NCTC 6749 at 400 ug/disc after 18 hrs by disc diffusion assay; format: functional, organism-based; in short: as §1
Micrococcus luteus [20] = test: Antibacterial activity against Micrococcus luteus ATCC 10240 at 400 ug/disc after 18 hrs by disc diffusion assay; format: functional; conditions: ATCC 10240, 18 h, read-out: IZ; in short: as §1
Staphylococcus aureus [21] = test: Antibacterial activity against Staphylococcus aureus ATCC 25923 after 18 hrs by serial agar dilution method; format: functional; conditions: ATCC 25923, 18 h; in short: as §3
Bacillus subtilis [22] = test: Antibacterial activity against Bacillus subtilis ATCC 6633 after 18 hrs by serial agar dilution method; format: functional; conditions: ATCC 6633, 18 h; in short: as §3
Candida albicans [23] = test: Antifungal activity against Candida albicans ATCC 10231 at 400 ug/disc after 24 hrs by disc diffusion assay; format: functional; in short: as §2
Bacillus subtilis [24] = test: Antibacterial activity against Bacillus subtilis ATCC 6633 at 400 ug/disc after 18 hrs by disc diffusion assay; format: functional; conditions: ATCC 6633, 18 h, read-out: IZ; in short: as §1
Staphylococcus aureus [25] = test: Antibacterial activity against Staphylococcus aureus ATCC 29213 at 400 ug/disc after 18 hrs by disc diffusion assay; format: functional; conditions: ATCC 29213, 18 h, read-out: IZ; in short: as §1
Staphylococcus aureus [26] = test: Antibacterial activity against Staphylococcus aureus NCTC 4163 after 18 hrs by serial agar dilution method; format: functional; conditions: NCTC 4163, 18 h; in short: as §3
Staphylococcus aureus [27] = test: Antibacterial activity against Staphylococcus aureus ATCC 25923 at 400 ug/disc after 18 hrs by disc diffusion assay; format: functional; conditions: ATCC 25923, 18 h, read-out: IZ; in short: as §1
[28] = tested on: Bordetella bronchiseptica; test: Antibacterial activity against Bordetella bronchiseptica ATCC 4617 at 400 ug/disc after 18 hrs by disc diffusion assay; format: functional, organism-based; in short: as §1
Bacillus cereus [29] = test: Antibacterial activity against Bacillus cereus ATCC 11778 at 400 ug/disc after 18 hrs by disc diffusion assay; format: functional; conditions: ATCC 11778, 18 h, read-out: IZ; in short: as §1

CC[C@@]1([C@@H]2O[C@@H]([C@H]3O[C@@](O)(CO)[C@H](C)C[C@@H]3C)C[C@@H]2C)CC[C@H]([C@]2(C)CC[C@]3(C[C@H](O)[C@@H](C)[C@@H]([C@@H](C)[C@@H](OC)[C@H](C)C(=O)OCCOCCOCCOC)O3)O2)O1
zone of inhibition at 400 µg/disc (Staphylococcus aureus [1]): 19 mm
zone of inhibition at 400 µg/disc (Micrococcus luteus [2]): 11 mm
Activity (Pseudomonas aeruginosa [3]): inactive
Activity (Escherichia coli [4]): inactive
Activity (Candida parapsilosis): inactive
MIC (Micrococcus luteus [5]): 50 µg/mL (≈ 61.2 µM)
Activity (Escherichia coli [6]): inactive
Activity (Escherichia coli [7]): inactive
Activity (Candida albicans [8]): inactive
Activity (Proteus vulgaris): inactive
MIC (Staphylococcus aureus [9]): 50 µg/mL (≈ 61.2 µM)
MIC [10]: 100 µg/mL (≈ 122 µM)
MIC (Staphylococcus aureus [11]): 100 µg/mL (≈ 122 µM)
MIC (Bacillus cereus [12]): 50 µg/mL (≈ 61.2 µM)
zone of inhibition at 400 µg/disc [13]: 13 mm
Activity (Enterococcus hirae [14]): inactive
zone of inhibition at 400 µg/disc (Staphylococcus aureus [15]): 17 mm
Activity (Pseudomonas aeruginosa [16]): inactive
MIC (Micrococcus luteus [17]): 200 µg/mL (≈ 245 µM)
MIC (Enterococcus hirae [18]): > 400 µg/mL
Activity (Pseudomonas aeruginosa [19]): inactive
zone of inhibition at 400 µg/disc (Micrococcus luteus [20]): 13 mm
MIC (Staphylococcus aureus [21]): 50 µg/mL (≈ 61.2 µM)
MIC (Bacillus subtilis [22]): 25 µg/mL (≈ 30.6 µM)
Activity (Candida albicans [23]): inactive
zone of inhibition at 400 µg/disc (Bacillus subtilis [24]): 20 mm
zone of inhibition at 400 µg/disc (Staphylococcus aureus [25]): 17 mm
MIC (Staphylococcus aureus [26]): 100 µg/mL (≈ 122 µM)
zone of inhibition at 400 µg/disc (Staphylococcus aureus [27]): 19 mm
Activity [28]: inactive
zone of inhibition at 400 µg/disc (Bacillus cereus [29]): 19 mm
